Results on 38 variants are retold here after the RNAGym collection of RNA variant scans (doi:10.1126/science.aae0568).

Fewer inactive variants are shown than the library holds.

B1: tRNA (parent)
chain: GUUCCGUUGGCGUAAUGGUAACGCGUCUCCCUCCUAAGGAGAAGACUGCGGGUUCGAGUCCCGUACGGAACG

In the data set the parent is B1. The experiment in a line: yeast fitness relative to wild type (ratio to wild type); higher = fitter; tRNA-Arg(CCU), competitive growth, 37 C, YPD. An outline of the steps: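 For this measurement, the tRNA-Arg(CCU) gene was varied by chemical synthesis at a 3% per-site mutation rate across 69 sites, and each variant was placed at the native genomic locus in Saccharomyces cerevisiae. The pooled strains went through a 24-hour competition in YPD at 37°C in six parallel replicates, with amplicons from start and end populations read by 100-nucleotide paired-end sequencing. Darwinian fitness relative to wild type followed from the change in each genotype's frequency. Genotypes needed ≥ 100 starting reads, and estimates < 0.5 were set to 0.5.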
As to GUUCCGUUGGCGUAAUGGUAACGCGUGUCCCUCCUAAGGAGUAGACUGCGGGUUUGAGUCCCGUACGGAACG, the yeast fitness was at most 0.5. For GUUCCGUUGGCGUAGUGGUAACGCGUCUCCCUCCUAGGGAGAAGACUGCGGGUUAGAGUCCCGUACGGAACG, the yeast fitness was at most 0.5. The result for GUUCCGUUGGUGUAAUGGUAACACGUCUCCCUGCUAAGGAGAAGACUGCGGGUUCGAGUCCCGUACGGCACG reads at most 0.5; that for GUUCCGUUGGCGUAAUGGUAACGCGUCUCCCUGCUAAGGAGAAGACUGCGGGUUCGAGUACCGUACGGAACG, 0.715.

Turning to GUUCCGUUGGGGUCAUGGUAACGCGUCUCCCUCCUAAGGAGAAGACUGCGGGUUGGUGUCCCGUACAGAACG, the yeast fitness was at most 0.5. Take GUUCUGGUGGCGUAAUGGUAACGCGUCUCUCUCCUAAGGAGAAGACUGCGCGUUCGAGUCACGUACGGAACG: the yeast fitness is at most 0.5. The result for GUUCCGUUGGGGUAAUGGUAACGCGUCUCUCUCCUAAGGAGAAGACUGCGGGUUCGAGUCCCGUACCGAACG reads at most 0.5; that for GUUCCGUUGGCGUAAAGGUAACGCGUCUCCCUCCAAAGGAGAAGACUGCGGGUUCGGGUCCGGUACGGAACG, at most 0.5; that for GUUCCGUUGGUGUAAUGGUAACGCGUCUCCGUCCUAAGGAGAAGACUGCGGGUUCGAGUCCCGGACGGGACG, 0.842. As for GCUCCGUUGGCGUAUAGGUAACGCGUCUCCCUCCUAAGGAGAAGACUGCGGGUUCGAGUCCCGUACGGAACG, the yeast fitness turned out to be 0.62. The result for GUUCAGUUGGCGUAAUGGUAACGCGUCUCCCUCGUAAGGAGAAGACUGGGGGUUCGAGUCCCGUGCGGAACG reads at most 0.5; that for GUUCCGUUGGCAUAAUGGUAACGCGUCUCCCUCCUAAGGCGAAGACUGCGGGUUCGACCCCCAUACGGAACG, at most 0.5; that for GUUCCGUUGGCGUAAUGAUAACGAGUCUCCCUCCUAAGGAGAAGACUGCGGGUUCGAGUCCCGUACGGAACG, 0.564. Take GUUCCGUUGGCGUAAAGGUAACGCGUCUCCAUCCUAAGGAGAAGACUGCGGGUUCGAGUCCCGUACGGUACG: the yeast fitness worked out at 0.62. On to GUUCCGUUGGCGUAAUGGUUACGCGUGUCCCUCCUAAGGAGAAGACUGAGGGUUCGAGUCCCGUACGGAACG, for which the yeast fitness is at most 0.5. On to GCUCCGUUGGCGUAAUGGUAACGCGUCUCCCUCCUAAGGAGAAAAUUGCGGGUUCGAGUCCCGUACGGCACG, for which the yeast fitness amounted to 0.784.

On to GUUCCGUUGGCGUAAUGGUAACGCGUCUCCCUCCUAAGGAGAAGACUACGGGUUCGACUCACGUACGGAACG, for which the yeast fitness worked out at 0.601. GUUCCAUUGGAGUAAUGGUAACGUGUCUCCCUCCUAAGGAGAAGACUGCGGGUUCGAGUCCCGUACGGAACG: the yeast fitness is at most 0.5. The result for GCUCCGUUGGCGUAAUGGUAACGCGUCUCCCUCCUAAGGAGAAGACAGCGGGUUCGAGUCCCGUACGGAACG reads 0.982. For GUUACGUUGGCGUAAUGGUAACGCGUCUCCCUCCUAAGGAGAAGACUGCGGGUUAGAGUCCCGUACGGCUCG, the yeast fitness is at most 0.5. Regarding GUUCCGUUGGCGUAAUGGUAACGCGUCUCCCUCCUAAGAAGAAGACUGCGGGUUCGACUCCCGUACGGAACG, the yeast fitness was determined as 0.948. The result for GUUCCGUUGGCGUAAUGGUAACGCGUCUCCUUCCUAAGGAGAAAUCUGCGGGUUCGAGUCCCGUACGGAACG reads 0.893; that for GUUCCGUGGGCGUAAUGGUAACGGGUCUCCCUCCUAAGGAGAAGACUGCGGGUUCGAGAACCGUACGGAACG, at most 0.5. On to GUUCCGUUGGCGUAGUGGGAACGCGUCUCCCUCCUAAGGAGGAGACUGCGGGUUCGAGUCCCGUACGGAACG, for which the yeast fitness was 0.702.

For the variant GUUCCGUUGGCGUAAUGGUACCGCGUCUCCCUCCUAAGGAGAAGACUGCGGGUUCGAGUCCCGUACGUAACG, the yeast fitness came out at 0.789. On to GUGCCGUUGGCGUAAUGGUAACGCAUCUCCCUCCUAAGGAGAAGCCUGCGGGUUCGAGUCCCGUACGGUACG, for which the yeast fitness was determined as 0.814. The result for GUUCCGUUGGCGUAAUGGUAACGCGUCUCCCUCCUAAGGAGAAGACUGCGGGUGCGAGUGCCCUACGGAACG reads at most 0.5; that for GUUCCGUUGGCGUAAUGGCAACGCGUCUCCUUGCUAAGGAAAAGACUGGGGGUCCGAGUCCCGUACGGAACG, at most 0.5. Turning to GUUCCGUUGGCGUAAUGGAAACGGGUCUCCCUCCUAAGGAGAAGACUGCGGGUUCGAGUCUCGUACGGAACG, the yeast fitness was at most 0.5.

As to GUUCCGUAGGCGUAAUGGUAACGCGUCUCCCUCCUAAGGAGAAGACUGCGGGUUCGAGUCCCGUCCGGAUCG, the yeast fitness worked out at 0.525. The result for GUUCCGUUGGCGUAAUGGUAACGCGUCUCCCUCCUAAGGAGAAGACUGCGGGUUCGAGUCCUGUACGGGUCG reads 0.648.

Take GUUCCGUUGGGGUGAUGGUAACGCGUCUCCCUCCUAAGGAAAAGACUGCGGGUUCGAGUCCCGUACGGAACG: the yeast fitness is at most 0.5.

GUUCCGUUGGCGUAAUGGUAACCCGUCUCGCUCCUAAGGAGAAGACUGCGGGUUCGAGUCCCAUACGGAACG: the yeast fitness was at most 0.5. Regarding GUUACGUUAGCGUAAAGGUAACGCGUCUCUCUCCUAAGGGGAAGAUUGCGGGUUCGAGUCCCGUACGGAACG, the yeast fitness was at most 0.5. The result for GUUCCGUUGGCGUAAUGGUAACGCGUAUCCCUCCUGGGGAGAAGACUGCGGGUUCGAGUCCCGUACGGAUCG reads at most 0.5. For the variant GUUCCGUUGGCGUAAUGGUAACGUGUAUCUCUCCUAAGGAGAAGAGUGCGGGUUCGAGUCCCGUACGGAACG, the yeast fitness is at most 0.5. For GUUCCGUUGGCGUAAUGGUAACGCGUAUCCCUCCUGAGGAGAAGACUGCGGGUUCGGGUCCCGUACGGAACG, the yeast fitness was at most 0.5. The result for GUUCCGUUGGCGUAAUGGUAACGCGUCUCCCUCCAAAGGAGAAGACUGCGGGUUCGAGCCCUGUAUGGAACG reads 0.645.
